From ChEMBL document CHEMBL4396941, “Design, synthesis and biological evaluation of benzamide derivatives as novel NTCP inhibitors that induce apoptosis in HepG2 cells” (Bioorg Med Chem Lett, 2019)
The source made the active and inactive calls. The rule behind the calls is not given here.

Assays:
Hepatitis B virus [1] = test: Antiviral activity against hepatitis B virus infected in human HepG2.2.15 cells assessed as reduction in HBeAg secretion at 5 uM incubated for 9 days by ELISA (reference value: 25.13 +/- 1.93 ng/ml); type: functional
HepG2 [2] = test: Antiproliferative activity against human HepG2 cells assessed as inhibition of cell growth incubated for 24 hrs by MTT assay; type: functional, cell-based; details: HepG2, 24 h
In short: (§1)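 HepG2 cells exposed to a range of concentrations for the stated times, then inhibition rate measured by MTT.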

Hepatitis B virus [3] = test: Antiviral activity against hepatitis B virus infected in human HepG2.2.15 cells assessed as HBsAg secretion at 5 uM incubated for 9 days by ELISA (reference value: 8.41+/- 0.54 ng/ml); type: functional
[4] = biological target: T1, Hepatic sodium/bile acid cotransporter (Homo sapiens, UniProt Q14973); test: Inhibition of NTCP in human hepatocytes; type: cell-based
T1 sequence (Q14973 whole entry): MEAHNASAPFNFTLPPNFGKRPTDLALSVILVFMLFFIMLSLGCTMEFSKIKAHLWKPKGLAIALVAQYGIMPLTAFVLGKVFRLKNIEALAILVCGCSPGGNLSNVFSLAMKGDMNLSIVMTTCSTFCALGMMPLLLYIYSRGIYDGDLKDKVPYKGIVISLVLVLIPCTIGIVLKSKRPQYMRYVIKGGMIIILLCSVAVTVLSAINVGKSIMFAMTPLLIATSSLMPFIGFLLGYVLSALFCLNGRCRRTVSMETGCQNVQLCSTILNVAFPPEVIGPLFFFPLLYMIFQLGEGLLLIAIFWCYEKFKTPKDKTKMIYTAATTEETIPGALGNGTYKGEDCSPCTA

[5] = biological target: T1, Hepatic sodium/bile acid cotransporter; test: Inhibition of human recombinant NTCP expressed in CHO cells assessed as reduction in [3H]taurocholate uptake incubated for 2 mins by scintillation counting method; type: cell-based
Hepatitis B virus [6] = test: Antiviral activity against hepatitis B virus infected in human HepG2.2.15 cells assessed as reduction in HBV DNA level incubated for 9 days by real time-PCR analysis; type: functional, organism-based
[7] = biological target: T1, Hepatic sodium/bile acid cotransporter; test: Inhibition of NTCP in human hepatocytes assessed as reduction in Na+-dependent [3H]taurocholate uptake measured at 45s following compound addition by liquid scintillation counting method; type: cell-based
HepG2 [8] = test: Induction of apoptosis in human HepG2 cells assessed as late apoptotic cells at 10 uM incubated for 24 hrs by annexin -V/propidium iodide staining based flow cytometry (reference value: 4.72%); type: functional
HepG2 [9] = test: Induction of apoptosis in human HepG2 cells assessed as late apoptotic cells at 5 uM incubated for 24 hrs by annexin -V/propidium iodide staining based flow cytometry (reference value: 4.72%); type: functional
HepG2 [10] = test: Antiproliferative activity against human HepG2 cells assessed as inhibition of cell growth incubated for 48 hrs by MTT assay; type: functional, cell-based; details: HepG2, 48 h; in short: as §1
HepG2 [11] = test: Induction of apoptosis in human HepG2 cells assessed as late apoptotic cells at 2.5 uM incubated for 24 hrs by annexin -V/propidium iodide staining based flow cytometry (reference value: 4.72%); type: functional
HepG2 [12] = test: Induction of apoptosis in human HepG2 cells assessed as early apoptotic cells at 5 uM incubated for 24 hrs by annexin -V/propidium iodide staining based flow cytometry (reference value: 2.23%); type: functional
HepG2 [13] = test: Antiproliferative activity against human HepG2 cells assessed as inhibition of cell growth incubated for 72 hrs by MTT assay; type: functional, cell-based; details: HepG2, 72 h; in short: as §1
HepG2 [14] = test: Induction of apoptosis in human HepG2 cells assessed as downregulation of Bcl2 protein expression at 2.5 to 10 uM incubated for 24 hrs by Western blot analysis; type: functional, cell-based
In short: (§2)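 HepG2 cells treated 24 h at several concentrations; NTCP, PARP, Bax, Bcl-2 and caspase-3 detected by western blot.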

HepG2 [15] = test: Inhibition of NTCP protein expression in human HepG2 cells at 2.5 to 10 uM incubated for 24 hrs by western blot analysis; type: functional, cell-based; in short: as §2
HepG2 [16] = test: Induction of apoptosis in human HepG2 cells assessed as increase in caspase-3 cleavage at 2.5 to 10 uM incubated for 24 hrs by Western blot analysis; type: functional, cell-based; in short: as §2
HepG2 [17] = test: Induction of apoptosis in human HepG2 cells assessed as increase in PARP cleavage at 2.5 to 10 uM incubated for 24 hrs by Western blot analysis; type: functional, cell-based; in short: as §2
HepG2 [18] = test: Induction of cell morphological changes in human HepG2 cells assessed as condensed chromatin at 2.5 to 10 uM incubated for 24 hrs by Hoechst 33258 staining based fluorescence microscopy; type: functional
In short: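 HepG2 cells treated 24 h at several concentrations, stained with Hoechst 33258, chromatin morphology examined by fluorescence microscopy.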

HepG2 [19] = test: Induction of apoptosis in human HepG2 cells assessed as early apoptotic cells at 10 uM incubated for 24 hrs by annexin -V/propidium iodide staining based flow cytometry (reference value: 2.23%); type: functional
HepG2 [20] = test: Induction of apoptosis in human HepG2 cells assessed as upregulation of Bax protein expression at 2.5 to 10 uM incubated for 24 hrs by Western blot analysis; type: functional, cell-based; in short: as §2
HepG2 [21] = test: Induction of apoptosis in human HepG2 cells assessed as early apoptotic cells at 2.5 uM incubated for 24 hrs by annexin -V/propidium iodide staining based flow cytometry (reference value: 2.23%); type: functional
[22] = biological target: T1, Hepatic sodium/bile acid cotransporter; test: Inhibition of human recombinant NTCP expressed in CHO cells assessed as reduction in [3H]taurocholate uptake preincubated for 1 hr by radioactive scintillation counting method; type: cell-based

| IC50 (HepG2 [2]) [µM] | SMILES | Activity (Hepatitis B virus [1]) [ng/mL] | Activity (Hepatitis B virus [3]) [ng/mL] | other results |
| --- | --- | --- | --- | --- |
| 28.1 | Cc1ccc(C(=O)NCC(=O)N/N=C/c2ccc(OCc3ccccc3Cl)cc2)cc1 | 14.29 | 4.83 |  |
| 17.1 | O=C(CNC(=O)c1ccc(F)cc1)N/N=C/c1ccccc1OCc1cc2c(cc1Cl)OCO2 | 11.84 | 3.98 |  |
| > 50 | COc1ccc(/C=N/NC(=O)CNC(=O)c2ccc(C#N)cc2)c(OCc2ccccc2Cl)c1 | 25.47 | 8.29 |  |
| 13.4 | Cc1ccc(C(=O)NCC(=O)N/N=C/c2ccccc2OCc2ccccc2Cl)cc1 | 15.01 | 3.95 |  |
| 3.1 | O=C(CNC(=O)c1cccnc1Cl)N/N=C/c1cccc(OCc2ccccc2Cl)c1 | 6.43 | 2.05 | inhibition (Hepatitis B virus [6]): Active |
| 24.9 | O=C(CNC(=O)c1ccc(F)cc1)N/N=C/c1ccccc1OCc1ccccc1Cl | 14.53 | 5.03 |  |
| > 50 | CCN(CC)c1ccc(/C=N/NC(=O)CNC(=O)c2ccc(C)cc2)c(OCc2ccccc2Cl)c1 | 24.55 | 8.37 |  |
| > 50 | CCN(CC)c1ccc(/C=N/NC(=O)CNC(=O)c2ccc(C#N)cc2)c(OCc2ccccc2Cl)c1 | 24.86 | 8.17 |  |
| > 50 | Cc1ccc(C(=O)NCC(=O)N/N=C/c2ccccc2OCc2ccc(Cl)cc2)cc1 | 22.99 | 7.79 |  |
| 15.7 | COc1ccc(/C=N/NC(=O)CNC(=O)c2ccc(F)cc2)c(OCc2ccccc2Cl)c1 | 13.07 | 4.23 |  |
| > 50 | COc1ccc(COc2ccccc2/C=N/NC(=O)CNC(=O)c2ccc(C)cc2)cc1 | 23.04 | 7.66 |  |
| 2.8 | Cc1ccc(C(=O)NCC(=O)N/N=C/c2ccccc2OCc2cc3c(cc2Cl)OCO3)cc1 | 7.43 | 1.93 | Activity (HepG2 [8]): 30.48%; Activity (HepG2 [9]): 21.66%; IC50 (HepG2 [10]): 1.2 µM; Activity (HepG2 [11]): 15.33%; Activity (HepG2 [12]): 5.39%; IC50 (HepG2 [13]): 0.9 µM; Activity (HepG2 [14]): Active; inhibition (HepG2 [15]): Active; Activity (HepG2 [16]): Active; Activity (HepG2 [17]): Active; Activity (HepG2 [18]): Active; Activity (HepG2 [19]): 5.99%; Activity (HepG2 [20]): Active; Activity (HepG2 [21]): 4.73%; inhibition (Hepatitis B virus [6]): Active |
| 4.7 | O=C(CNC(=O)c1cccnc1Cl)N/N=C/c1ccc(OCc2ccccc2Cl)cc1 | 7.36 | 2.48 | inhibition (Hepatitis B virus [6]): Active |
| 14.9 | Cc1ccc(C(=O)NCC(=O)N/N=C/c2ccc(OCc3cc4c(cc3Cl)OCO4)cc2)cc1 | 11.47 | 3.91 |  |
| > 50 | N#Cc1ccc(C(=O)NCC(=O)N/N=C/c2ccccc2OCc2ccccc2Cl)cc1 | 25.22 | 8.33 |  |
| 47.5 | Cc1ccc(C(=O)NCC(=O)N/N=C/c2cccc(OCc3ccccc3Cl)c2)cc1 | 18.09 | 5.74 |  |
| > 50 | COc1ccc(/C=N/NC(=O)CNC(=O)c2ccc(C)cc2)c(OCc2ccccc2Cl)c1 | 23.53 | 7.94 |  |
| > 50 | Cc1ccc(C(=O)NCC(=O)N/N=C/c2ccccc2OCc2ccc(C#N)cc2)cc1 | 25.25 | 8.25 |  |
| 16.9 | O=C(CNC(=O)c1cccnc1Cl)N/N=C/c1ccccc1OCc1ccccc1Cl | 12.55 | 4.08 |  |
| > 50 | O=C(CNC(=O)c1ccc(-c2ccccc2)cc1)N/N=C/c1ccccc1OCc1ccccc1Cl | 24.88 | 8.31 |  |
| > 50 | O=C(CNC(=O)c1ccc(-c2ccccc2)cc1)N/N=C/c1ccccc1OCc1cc2c(cc1Cl)OCO2 | 24.07 | 7.72 |  |
| > 50 | CCN(CC)c1ccc(/C=N/NC(=O)CNC(=O)c2ccc(F)cc2)c(OCc2ccccc2Cl)c1 | 24.34 | 8.04 |  |

The remaining lines, values behind:

| SMILES | IC50 (HepG2 [2]) [µM] | Activity (Hepatitis B virus [1]) [ng/mL] | Activity (Hepatitis B virus [3]) [ng/mL] | other results |
| --- | --- | --- | --- | --- |
| Cc1cc(OCCCS(C)(=O)=O)cc(C)c1-c1cccc(COc2ccc3c(c2)OC[C@H]3CC(=O)O)c1 |  |  |  | IC50 [4]: 2 µM |
| C[C@]1(C(=O)NCCOc2ccc(C3CCCCC3)cc2)CO[C@@H](c2ccccc2)OC1 | 32.9 |  |  |  |
| CC(C)n1c(/C=C/C(O)CC(O)CC(=O)O)c(-c2ccc(F)cc2)c2ccccc21 (stereo unspecified) [FLUVASTATIN] |  |  |  | IC50 [5]: 40 µM |
| Cc1sc(NC(=O)CCn2cnc3ccccc3c2=O)nc1-c1ccc(Cl)cc1 | 25.4 |  |  |  |
| Cc1cc(C)cc(OCC(=O)NCCNC(=O)COc2cc(C)cc(C)c2)c1 | 53.2 |  |  |  |
| O=C1CC(c2ccccc2)CC(=O)C1=CNCCN1CCN(C(=O)Cc2ccccc2)CC1 (stereo unspecified) | 70.2 |  |  |  |
| COc1ccccc1Oc1c(NS(=O)(=O)c2ccc(C(C)(C)C)cc2)nc(-c2ncccn2)nc1OCCO [BOSENTAN] |  |  |  | IC50 [7]: 30 µM |
| O=C(CNC(=O)c1cccnc1)N/N=C/c1ccc(OCc2cc3c(cc2Cl)OCO3)cc1 | 10.1 | 11.45 | 3.71 |  |
| C[C@H](NC(=O)COc1ccc(S(=O)(=O)N[C@H](C)c2ccccc2)cc1)c1ccccc1 | 35.7 |  |  |  |
| C[C@H](Cn1cnc2c(N)ncnc21)OCP(=O)(O)O [TENOFOVIR ANHYDROUS] |  | 5.6 | 1.72 |  |
| O=C(CNC(=O)c1ccc(-c2ccccc2)cc1)N/N=C/c1ccc(OCc2cc3c(cc2Cl)OCO3)cc1 | > 50 | 23.8 | 7.66 |  |
| O=C(COc1ccc(Cl)cc1)NCc1ccc(CNC(=O)COc2ccc(Cl)cc2)cc1 | 26.4 |  |  |  |
| Cc1cccc(CSCCNC(=O)CN(c2cccc(C(F)(F)F)c2)S(C)(=O)=O)c1 | 23.4 |  |  |  |
| Cc1ccccc1OCC(=O)N/N=C/c1cccc(OCc2ccccc2)c1 | 18.6 |  |  |  |
| O=C(CNC(=O)c1cccnc1Cl)N/N=C/c1ccccc1OCc1cc2c(cc1Cl)OCO2 | > 50 | 25.47 | 8.39 |  |
| CCCNS(=O)(=O)Nc1ncnc(OCCOc2ncc(Br)cn2)c1-c1ccc(Br)cc1 |  |  |  | IC50 [22]: 10 µM |
